Experimental data as given in ChEMBL document CHEMBL1122638, “8-Methoxypsoralen-nucleic acid photoreaction. Effect of methyl substitution on pyrone vs. furan photoaddition” (J Med Chem, 1984).

Experiments:
Type in all cases: functional
[1] = Pyrone monoadduct distribution (product resulting from photoaddition with the nucleic acid poly (dA-dT)) after 10 min irradiation at 360 nm
Outline: (§1)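 Alternating poly(dA-dT)·poly(dA-dT), 1 mg (1.5 µmol base pairs) in 1 mL 10 mM Tris pH 7.2, with 0.3 µmol tritiated psoralen added in 95% EtOH. Irradiated 10 min at 10 °C. Polymer ethanol-reprecipitated, then digested sequentially with DNase II (pH 5, 37 °C), phosphodiesterase II (pH 7) and alkaline phosphatase (pH 7.8-8.0). Adducts resolved by reverse-phase HPLC (water-methanol gradient, pH 2.2 phosphate), with A254 and ³H scintillation counting.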

[2] = Total radioactivity after 10 min irradiation at 360 nm; outline: as §1
[3] = Furan monoadduct and diadduct distribution (products resulting from photoaddition with the nucleic acid poly (dA-dT)) after 10 min irradiation at 360 nm; outline: as §1
[4] = Total radioactivity (pyrone monoadduct, furan monoadduct and diadduct resulting from photoaddition with the nucleic acid poly (dA-dT)) after 10 min irradiation at 360 nm; outline: as §1

| Structure (SMILES) | Radioactivity [1] | Radioactivity [2] | Radioactivity [3] | Radioactivity [4] |
| --- | --- | --- | --- | --- |
| COc1c2oc(C)cc2cc2ccc(=O)oc12 | 17% | 90% | 73% | – |
| COc1c2occc2cc2ccc(=O)oc12 | 19% | – | 75% | 94% |
| COc1c2occc2cc2c(C)cc(=O)oc12 | 2% | 96% | 94% | – |
| COc1c2oc(C)cc2cc2c(C)cc(=O)oc12 | 2% | 96% | 94% | – |
